Source: PubChem BioAssay
MrgX1 antagonist – blocks BAM8-22 activation of human MrgX1 receptor; Q96LB2; MRGX1-HEK293 calcium flux, Fluo-4, BAM8-22 antagonism; stronger effect = lower value; B-score at 10 µM; hit rate 1.3% among 310,000; AID 588676;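 active = calcium-response B-score plate-corrected more than 3 library SD below zero, starting fluorescence within 5 deviations, no agonist response on first addition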;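 also: peak minus trough fluorescence over baseline after final BAM8-22 challenge near maximal dose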
Target sequence (Q96LB2 whole entry, looked up): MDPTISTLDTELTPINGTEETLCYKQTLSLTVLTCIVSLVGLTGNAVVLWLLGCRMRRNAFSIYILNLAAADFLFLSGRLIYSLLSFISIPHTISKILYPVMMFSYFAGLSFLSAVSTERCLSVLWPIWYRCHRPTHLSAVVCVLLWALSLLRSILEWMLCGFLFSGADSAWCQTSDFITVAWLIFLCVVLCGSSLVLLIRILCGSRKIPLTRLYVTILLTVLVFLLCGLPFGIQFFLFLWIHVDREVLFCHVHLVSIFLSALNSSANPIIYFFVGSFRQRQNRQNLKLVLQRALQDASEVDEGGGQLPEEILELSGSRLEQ
MrgX1 PAM – allosterically activates human MrgX1 receptor signaling; MrgX1-HEK293, Fluo-4 calcium flux, FDSS; stronger effect = higher value; B-score at 10 µM; hit rate 0.63% among 310,000;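 active = plate-corrected calcium response at least 3 library SD above typical, normal starting fluorescence, not activating the receptor alone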;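 also: compound read alongside a low EC10 to EC30 dose of BAM8-22 agonist; peak minus trough fluorescence over baseline measured at the second addition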
MrgX1 ag – agonists of human MrgX1 receptor; AID 588627; B-score at 10 µM; Q96LB2; MrgX1-HEK293 cells, Fluo-4 calcium fluorescence, agonist mode; stronger effect = higher value; hit rate 0.44% among 310,000;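 active = calcium response B-score plate-corrected fluorescence ratio at least 3 library SD, with starting fluorescence B-score inside 5 SD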
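Test system: HEK293 cells stably expressing human MrgX1 receptor; amount: 15,000 cells per well; doses: compound delivered in addition one of three; times: overnight plating before 1 h dye loading; detection: Fluo-4 NW calcium-flux fluorescence, kinetic read; read-out basis: B-scored fluorescence response ratio; controls: positive and negative controls per plate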
Hep lipid drop – hepatic lipid droplet formation modulation; inhibition, % at 6.5 µM; AML12 mouse hepatocytes, oleate lipid droplets, BODIPY imaging; AID 1656; hit rate 0.4% among 240,000;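 active = lipid droplet intensity inhibited by at least 50%, with more than 500 cells counted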
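System: AML12 hepatocytes (mouse). Probe or stimulus: oleic acid at 100 µM to induce lipid droplet formation. Times: overnight treatment with compound plus oleate. Detection: Image-based BODIPY and DAPI two-channel analysis. Evaluation: percent inhibition of filter-corrected integrated lipid droplet intensity per well.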
RGS4 inh – human RGS4 inhibition | P49798 | HEK293 M3R/RGS4 inducible, Fluo-4 calcium flux; stronger effect = higher value; triggered by carbachol at its EC20 | B-score at 10 µM | hit rate 0.45% among 310,000;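 active = B-score, a plate-corrected calcium signal, over three deviations above library mean, with baseline fluorescence within five deviations of library mean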;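 also: RGS4 expression induced by doxycycline in cells with stable M3 receptor; B-score is computed from the integrated fluorescence ratio over baseline after carbachol; higher B-score means a larger calcium signal and so more RGS4 inhibition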
Target sequence (P49798 whole entry, looked up): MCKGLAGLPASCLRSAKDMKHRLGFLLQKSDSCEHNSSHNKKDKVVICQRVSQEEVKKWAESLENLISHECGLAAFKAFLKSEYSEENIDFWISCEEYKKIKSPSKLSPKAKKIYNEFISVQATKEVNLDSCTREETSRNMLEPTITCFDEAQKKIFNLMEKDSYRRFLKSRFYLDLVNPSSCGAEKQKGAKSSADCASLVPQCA
RGS4 pot – RGS4 potentiation or activation; AID 463111; B-score at 10 µM; HEK293 M3R/inducible RGS4, carbachol calcium flux Fluo4; stronger effect = lower value; hit rate 0.92% among 310,000;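 active = B-score of the integrated calcium signal more than 4 SD below the library mean, with starting fluorescence not abnormally high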;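 also: negative B-score means reduced calcium response which marks RGS4 activation or potentiation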
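test system = M3R-expressing HEK293 line, RGS4 induced by doxycycline | probe or stimulus = carbachol at ECmax as muscarinic agonist stimulus | timing = dye loading 30 min 37 °C, buffer rest 30 min RT | signal = calcium dye Fluo4 fluorescence | evaluation = B score from integrated fluorescence ratio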
RGS4 activ val – confirmation of RGS4 activators. shares compounds with RGS4 pot. hit rate 89% among 1,100. inhibition, % at 10 µM. HEK293 M3R/RGS4 inducible, carbachol calcium flux Fluo4. AID 602282;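 active = inhibition above 3 SD of the buffer control wells, cut at about 41% in these data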;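 also: signal is the integrated peak-minus-minimum Fluo4 fluorescence over baseline ratio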
M3R Ca counter – counter-screen for RGS4 activators: effect in non-induced cells | inhibition, % at 10 µM | hit rate 82% among 1,100 | shares compounds with RGS4 pot | HEK293 M3R non-induced RGS4, Fluo4 calcium flux; after carbachol challenge at its EC90;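 active = inhibition exceeding 3 SD of buffer-only control wells, cut at about 26% in these data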;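 also: percent drop in integrated peak-minus-baseline over baseline Fluo4 ratio after carbachol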
MrgX1 ag confirm – reconfirmed activator of human MrgX1 receptor signaling | hit rate 78% among 600 | MrgX1-HEK293, Fluo-4 calcium fluorescence, FDSS | activation, % at 10 µM | shares compounds with MrgX1 ag;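 active = calcium signal rise, corrected for plate position, at least 3 library SD high, with starting brightness within 5 such deviations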
MrgX1 PAM conf – confirmation of human MrgX1 receptor positive allosteric modulators; activation (ratio percentage), % at 10 µM; hit rate 13% among 1,200; MrgX1-HEK293, Fluo-4 calcium fluorescence, FDSS; shares compounds with MrgX1 PAM; AID 602413;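 active = ratio at least 3 SD above the weak peptide control, stable starting fluorescence, no direct agonism earlier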;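 also: compound followed by low BAM8-22 agonist challenge near EC20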
MrgX1 antag conf – confirmation of human MrgX1 receptor antagonists. shares compounds with MrgX1 antagonist. MrgX1-HEK293, BAM8-22 calcium flux, Fluo-4; stronger effect = lower value. remaining BAM8-22 calcium response % of control (stronger effect = lower value), % at 10 µM. hit rate 19% among 2,300;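 active = remaining agonist calcium response no higher than 100% minus 3 SD of agonist-only control wells, with starting fluorescence near control levels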;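 also: agonist BAM8-22 given at a near maximal EC90 to ECmax level; peak minus minimum fluorescence divided by baseline after agonist addition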
HEK293 Ca flux – activity in parental HEK293 cells lacking MrgX1. Fluo-4 calcium fluorescence, FDSS. shares compounds with MrgX1 antagonist. AID 624111. hit rate 2% among 4,000. fluorescence ratio F(max-min)/F0 at 10 µM;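 active = duplicate-averaged calcium fluorescence ratio at least three times the standard deviation of buffer wells, a nonspecific response in parental cells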
HEK293 Ca counter – MrgX1 allosteric activator counter-screen hit in parental HEK293 cells | shares compounds with MrgX1 antagonist | parental HEK293 calcium flux, Fluo-4 fluorescence ratio; stronger effect = higher value | fluorescence ratio F(max-min)/F0 at 10 µM | hit rate 0.4% among 4,000 | AID 624114;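 active = calcium fluorescence ratio, averaged over duplicates, at least 3 SD of the buffer-well ratio, meaning a nonspecific response in receptor-free cells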;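 also: untransfected parental HEK293 lacking MrgX1 used as counterscreen for MrgX1 allosteric activators; fluorescence change taken during the second addition on a kinetic imager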
HEK293 Ca cntr2 – counter-screen for MrgX1 activators: effect in parental HEK293 cells. Fluo-4 calcium fluorescence (FDSS); stronger effect = higher value. hit rate 8.7% among 4,000. fluorescence ratio F(max-min)/F0 at 10 µM. shares compounds with MrgX1 antagonist. AID 624115;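 active = calcium fluorescence ratio at least three times the spread of buffer wells, meaning a non-specific response in parental cells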
Numbers without * were called inactive; i = inactive; nt = no result given. A selection: hits, their analogues and other compounds. The true share with any hit is near 3.8%.

SMILES	MrgX1 antagonist	MrgX1 PAM	MrgX1 ag	Hep lipid drop	RGS4 inh	RGS4 pot	RGS4 activ val	M3R Ca counter	HEK293 Ca flux	HEK293 Ca counter	HEK293 Ca cntr2	others
COc1cc(CN2C(=S)NC(C)(C)CC2(C)O)cc(OC)c1 (stereo not drawn)	i	i	i	-2.0	i	i	nt	nt	nt	nt	nt
O=[N+]([O-])CC(c1ccccc1)c1c[nH]c2ccccc12 (stereo not drawn)	i	i	i	nt	i	i	nt	nt	nt	nt	nt
CCN(CC)CCOC(=O)c1c(C)oc2ccc(OC)cc12	-5.17*	i	i	nt	i	-7.83*	67.0*	83.8*	i	i	i	MrgX1 antag conf=i
Cc1nn(CC(=O)NCC(C)c2ccccc2)c(=O)c2cccn12 (stereo not drawn)	i	i	i	-10.0	i	i	nt	nt	nt	nt	nt
COc1ccccc1CN(C)C(=O)c1sccc1-c1ccccc1	i	i	i	-34.2	i	i	nt	nt	nt	nt	nt
CS(=O)(=O)c1sc(C#N)c2c1C(=O)CC(c1ccccc1)C2 (stereo not drawn)	i	i	36.6*	-1.2	i	-9.02*	53.0*	0.0	i	i	52.8*	MrgX1 ag confirm=257.0%*
CCN(CC)CCCNC(=O)C1CCN(C(=O)c2oc3cc4sc(N(C)C)nc4cc3c2C)CC1	i	i	i	-15.5	i	i	nt	nt	nt	nt	nt
COc1ccc(C(=O)NNC2CC(=O)N(Cc3ccc(Cl)cc3)C2=O)cc1OC (stereo not drawn)	i	i	i	-14.6	i	i	nt	nt	nt	nt	nt
CCc1nnc(NC(=O)CSc2nc3cc4c(cc3cc2C)OCCO4)s1	i	i	i	nt	i	i	nt	nt	nt	nt	nt
CN(Cc1ccccc1)c1nc2c(c(=O)n(C)c(=O)n2C)n1CCCc1ccccc1	i	8.92*	i	-2.8	i	-8.49*	75.0*	83.8*	i	i	i	MrgX1 PAM conf=i
CCOC(=O)c1cnc2c(C)cccc2c1NCc1ccco1	i	7.57*	i	4.0	i	-12.1*	92.0*	94.3*	i	i	i	MrgX1 PAM conf=i
COc1ccc(-c2nc(NC(=O)c3[nH]c(C)c(C(C)=O)c3C)sc2C)cc1	-8.53*	i	i	8.4	i	-11.4*	92.5*	91.8*	i	i	i	MrgX1 antag conf=52.5%*
O=C(/C=C/c1ccc(O)cc1)c1ccccc1	i	i	i	-2.0	i	i	nt	nt	nt	nt	nt
CCOC(=O)Cc1csc(NC(=O)c2sc3nc4c(C)cc(C)cc4cc3c2N)n1	-9.24*	i	i	-36.9	i	-8.6*	83.5*	63.3*	i	i	i	MrgX1 antag conf=i
